The target of test [1] is T1, 5-hydroxytryptamine receptor 1A (Rattus norvegicus, UniProt P19327).
T1 sequence (P19327 whole entry): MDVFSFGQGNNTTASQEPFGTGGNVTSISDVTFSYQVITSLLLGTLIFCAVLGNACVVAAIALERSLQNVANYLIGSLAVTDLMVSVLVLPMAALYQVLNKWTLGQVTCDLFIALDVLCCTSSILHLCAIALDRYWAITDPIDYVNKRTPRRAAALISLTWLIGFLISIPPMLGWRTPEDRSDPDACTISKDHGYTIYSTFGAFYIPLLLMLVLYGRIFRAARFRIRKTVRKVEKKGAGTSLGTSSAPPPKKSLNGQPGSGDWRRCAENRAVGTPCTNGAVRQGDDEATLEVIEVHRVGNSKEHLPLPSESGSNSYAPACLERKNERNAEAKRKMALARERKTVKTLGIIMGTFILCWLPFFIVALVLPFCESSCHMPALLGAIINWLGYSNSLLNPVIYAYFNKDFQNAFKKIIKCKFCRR
The experiment in a line: Binding affinity towards rat hippocampal 5-hydroxytryptamine 1A receptor using [3H]8-OH-DPAT as radioligand. Type of test: tissue-based, Hippocampus. A digest of the protocol: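 Hippocampus pooled from male Sprague–Dawley rats (175–199 g), homogenised in sucrose and frozen. Membranes washed and preincubated twice at 37 °C in Tris HCl pH 7.4 with EDTA, ascorbate and pargyline. Assay: 0.75 nM [3H]-8-OH-DPAT, 200–400 μg protein, 15 min at 37 °C, GF/C filtration. Nonspecific binding: 10 μM 5-HT. Run in triplicate; expressed as Ki.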

The species named for test [2] is Rattus norvegicus. Kind of test: Effective dose for behavioral activity or hallucinogenic potential in drug discrimination studies in LSD(d-lysergic acid N,N-diethylamide) trained rats. The test is classed as functional. Further details: unit not given here. Put shortly: (§1)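 Male Sprague–Dawley rats (200–220 g) trained in a two-lever, FR50 food task to tell LSD tartrate (0.08 mg/kg ip) from saline. Test drugs were given ip in 0.9% saline 30 min before extinction sessions. The first lever reaching 50 presses was scored; no completion within 5 min counted as disruption.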

Test [3] concerns the target 5-hydroxytryptamine receptor 2A (Rattus norvegicus, UniProt P14842). The experiment in a line: Binding affinity towards rat cortical 5-hydroxytryptamine 2A receptor using [3H]ketanserin as radioligand.
Test [4] deals with T2, 5-hydroxytryptamine receptor 2A (Homo sapiens, UniProt P28223). The experiment in a line: Agonistic activity at cloned human 5-hydroxytryptamine 2A receptor using [125I]DOI as radioligand. Type of test: functional. A digest of the protocol:
(§2)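 AV12 hamster fibroblast membranes stably expressing the human receptor. Final buffer: 10 μM pargyline, 9.75 mM MgCl2, 0.5 mM EDTA, 0.1% Na ascorbate, 50 mM Tris HCl pH 7.4. [125I]DOI was at about 0.07–0.15 nM, with about 40 μg (2A) or 30 μg (2C) protein, for 30 min at 37 °C. Nonspecific binding: 1 μM ketanserin (2A) or 10 μM mianserin (2C). Read by filtration and gamma counting.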

Test [5] addresses T3, 5-hydroxytryptamine receptor 2B (Homo sapiens, UniProt P41595). The experiment in a line: Antagonistic activity at cloned human 5-hydroxytryptamine 2B receptor using [3H]rauwolscine as radioligand. Type of test: functional. A digest of the protocol:
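Human 5-HT2B membranes from stably transformed AV12 cells in Tris HCl pH 7.4. Competition against 2 nM [3H]rauwolscine (final), with 500 nM efaroxan to mask α2 sites, in 50 mM Tris HCl pH 7.4. Incubated 20 min at 37 °C, then filtered. Nonspecific binding with 10 μM 1-naphthylpiperazine.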

Test [6] has as its target T4, 5-hydroxytryptamine receptor 2C (Homo sapiens, UniProt P28335).
T4 sequence (P28335 whole entry): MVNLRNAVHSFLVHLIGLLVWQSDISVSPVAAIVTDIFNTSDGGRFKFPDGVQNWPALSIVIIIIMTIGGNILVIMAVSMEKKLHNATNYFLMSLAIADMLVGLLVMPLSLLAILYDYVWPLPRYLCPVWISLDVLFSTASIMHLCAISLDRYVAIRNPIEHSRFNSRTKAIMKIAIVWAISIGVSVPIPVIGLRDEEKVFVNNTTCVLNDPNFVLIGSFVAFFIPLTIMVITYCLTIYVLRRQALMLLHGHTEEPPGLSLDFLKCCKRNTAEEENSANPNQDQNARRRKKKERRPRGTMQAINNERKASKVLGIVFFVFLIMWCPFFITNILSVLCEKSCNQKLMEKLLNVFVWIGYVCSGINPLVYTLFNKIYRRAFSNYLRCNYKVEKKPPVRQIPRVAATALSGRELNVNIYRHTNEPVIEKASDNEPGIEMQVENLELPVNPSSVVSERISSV
Kind of test: Antagonistic activity at cloned human 5-hydroxytryptamine 2C receptor using [3H]mesulergine as radioligand. Type of test: functional. Put shortly:
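AV12 membranes expressing human 5-HT2C. The 0.8 mL assay held 0.74–0.82 nM [3H]mesulergine, varying competitor and Tris HCl, final pH 7.6. Incubated 30 min at 37 °C, then filtered, washed and counted by liquid scintillation. Mianserin defined nonspecific binding.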

For test [7], the target named is T3, 5-hydroxytryptamine receptor 2B. The experiment in a line: Agonistic activity at cloned human 5-hydroxytryptamine 2B receptor using [3H]-5-HT as radioligand. The test is classed as functional. Put shortly:
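Membranes from AV12 hamster fibroblasts stably expressing human 5-HT2B, lysed hypotonically in 50 mM Tris HCl pH 7.4. Competition against about 2 nM [3H]-5-HT (free level measured) in 50 mM Tris, 3 mM CaCl2, 10 μM pargyline, 0.1% ascorbic acid, pH 7.4. Drug dilutions spanned 6 log units. About 100-150 μg protein per tube, 15 min at 37 °C, in triplicate. Nonspecific binding with 10 μM 5-HT or 1-NP. Filtration, then scintillation counting.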

In test [8] the target is T2, 5-hydroxytryptamine receptor 2A. Kind of test: Antagonistic activity at cloned human 5-hydroxytryptamine 2A receptor using [3H]ketanserin as radioligand. Type of test: functional. Put shortly:
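Human 5-HT2A expressed in AV12 cell membranes. The 0.8 mL assay held 50 mM Tris HCl, 100 nM prazosin to block α1 sites, 0.4–0.5 nM [3H]ketanserin and varying competitor, final pH 7.6. Incubated 15 min at 37 °C, then filtered and washed. Mianserin 3 μM defined nonspecific binding. Read by liquid scintillation.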

Test [9] has as its target T4, 5-hydroxytryptamine receptor 2C. Kind of test: Agonistic activity at cloned human 5-hydroxytryptamine 2C receptor using [125I]DOI as radioligand. Type of test: functional. Put shortly:
as §2

The species entered for test [10] is Rattus norvegicus. The experiment in a line: Effective dose in Drug Discrimination studies in LSD(d-lysergic acid N,N-diethylamide) trained rats. No. of animals tested 15. The test is classed as functional. Put shortly:
as §1

Structures are written as SMILES.

Sequence of 5-hydroxytryptamine receptor 2A (Rattus norvegicus, UniProt P14842) (P14842 whole entry): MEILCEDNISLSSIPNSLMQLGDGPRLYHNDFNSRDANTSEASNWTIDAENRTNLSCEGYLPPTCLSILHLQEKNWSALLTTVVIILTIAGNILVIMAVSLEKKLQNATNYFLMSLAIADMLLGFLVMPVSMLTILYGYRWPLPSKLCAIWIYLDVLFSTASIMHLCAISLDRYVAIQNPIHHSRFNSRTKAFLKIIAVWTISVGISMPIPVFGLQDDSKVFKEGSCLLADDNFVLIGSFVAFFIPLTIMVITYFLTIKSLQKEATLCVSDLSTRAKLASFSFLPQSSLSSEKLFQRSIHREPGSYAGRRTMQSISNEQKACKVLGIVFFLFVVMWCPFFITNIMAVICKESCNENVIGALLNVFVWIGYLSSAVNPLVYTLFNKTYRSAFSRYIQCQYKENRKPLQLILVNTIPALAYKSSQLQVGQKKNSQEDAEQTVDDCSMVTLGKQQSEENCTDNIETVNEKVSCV
T2 sequence (P28223 whole entry): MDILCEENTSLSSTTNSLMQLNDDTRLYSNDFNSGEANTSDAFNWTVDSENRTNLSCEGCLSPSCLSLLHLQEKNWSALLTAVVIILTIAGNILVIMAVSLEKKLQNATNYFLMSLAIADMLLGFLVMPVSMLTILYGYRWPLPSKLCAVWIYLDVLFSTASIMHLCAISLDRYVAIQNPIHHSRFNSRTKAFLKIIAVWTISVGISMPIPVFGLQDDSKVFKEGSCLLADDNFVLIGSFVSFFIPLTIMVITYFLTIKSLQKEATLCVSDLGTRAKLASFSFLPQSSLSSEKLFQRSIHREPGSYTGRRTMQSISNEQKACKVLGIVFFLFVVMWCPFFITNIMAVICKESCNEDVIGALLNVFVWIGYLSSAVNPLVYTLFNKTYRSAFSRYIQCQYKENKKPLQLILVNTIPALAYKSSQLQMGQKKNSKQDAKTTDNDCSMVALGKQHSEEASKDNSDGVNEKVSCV
T3 sequence (P41595 whole entry): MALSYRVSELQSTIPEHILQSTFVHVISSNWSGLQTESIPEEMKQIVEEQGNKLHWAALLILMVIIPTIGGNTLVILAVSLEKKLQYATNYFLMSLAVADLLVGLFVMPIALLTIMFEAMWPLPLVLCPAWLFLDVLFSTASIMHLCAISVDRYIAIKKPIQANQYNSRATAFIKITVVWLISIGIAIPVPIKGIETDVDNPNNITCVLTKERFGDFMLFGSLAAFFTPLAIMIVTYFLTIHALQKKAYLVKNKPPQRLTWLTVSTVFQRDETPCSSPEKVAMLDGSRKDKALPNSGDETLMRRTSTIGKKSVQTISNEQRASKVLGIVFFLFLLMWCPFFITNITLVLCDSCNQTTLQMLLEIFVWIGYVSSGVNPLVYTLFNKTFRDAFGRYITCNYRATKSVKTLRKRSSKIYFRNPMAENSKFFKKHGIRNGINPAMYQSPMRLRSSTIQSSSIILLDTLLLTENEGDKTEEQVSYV

As to `NCCc1c2c(cc3c1OCC3)OCC2`, the Ki was found to be 5.2 nM in [1] and 2300 nM in test [3]. This molecule also registered an ED50 in the test filed under Rattus norvegicus [2] of 1430.
Consider `CC(N)Cc1c2c(c(Br)c3c1OCC3)OCC2` (stereo unspecified), for which the Ki in [4] is 0.48 nM; in [5], 1.15 nM; in [1] it was 4.3 nM; in test [6], 2.28 nM; in test [7] it was 1.6 nM; in test [8], 10.7 nM. Besides, the Ki stood at 0.3 nM in test [9] and 18 nM in test [3]. In the test filed under Rattus norvegicus [2], this molecule had an ED50 of 61.
`NCCc1c2c(c(Br)c3c1OCC3)OCC2`: the Ki in test [1] is 0.8 nM; in test [3] it was 34 nM.
Take `Cc1c2c(c(CC(C)N)c3c1OCC3)OCC2` (stereo unspecified): the ED50 in the test filed under Rattus norvegicus [2] was 780.
Take `COc1cc(Br)c2c(c1CC(C)N)CCO2` (stereo unspecified): in the test listed under Rattus norvegicus [2], the ED50 was 570.
Regarding `CC(N)Cc1c2c(cc3c1OCC3)OCC2` (stereo unspecified), the values for the inhibition constant Ki in test [1] and in [3] were 29 nM and 2010 nM, respectively. For the same molecule, the ED50 in the test filed under Rattus norvegicus [2] came out at 64000.
Take `COc1cc(CC(C)N)c(OC)cc1Br` (stereo unspecified) [BROLAMFETAMINE]: the Ki in test [1] was found to be 6.1 nM.
On to `CCN(CC)C(=O)[C@@H]1C=C2c3cccc4[nH]cc(c34)C[C@H]2N(C)C1` [LYSERGIDE], for which, in the test filed under Rattus norvegicus [10], the ED50 is 40 µmol/kg.

For the origin of these results see ChEMBL document CHEMBL1129247, “Dihydrobenzofuran analogues of hallucinogens. 3. Models of 4-substituted (2,5-dimethoxyphenyl)alkylamine derivatives with rigidified methoxy groups” (J Med Chem, 1996).
